# Assay results from ChEMBL document CHEMBL1121762, “2-(Isoxazolylethenyl)phenoxypropanolamines: a new class of beta-receptor antagonists with antihypertensive activity” (1981).
# System: Rattus norvegicus
# Assay: Relative potency required for antihypertensive activity in spontaneous hypertensive rats after oral administration
# Assay type: functional
# Method in brief: (§1)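 Male SH rats (Okamoto strain), 250-380 g, groups of four to eight, dosed orally. Systolic pressure by tail cuff at 35 °C ambient, before and 2 h after dosing. ED20 = dose lowering systolic pressure 20%, corrected for placebo controls; from log dose vs Δ% regression; relative potency vs labetalol (=1.0).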
row,SMILES,Relative potency
1,COc1ccc(CCC(C)(C)NCC(O)COc2ccccc2/C=C/c2cc(C)no2)cc1 (stereo unspecified),~2.2
2,Cc1cc(/C=C/c2ccccc2OCC(O)CNC(C)CCc2ccc(O)cc2)on1 (stereo unspecified),~1
3,Cc1cc(/C=C/c2ccccc2OCC(O)CNC(C)CCc2ccccc2)on1 (stereo unspecified),~1
4,Cc1cc(/C=C/c2ccccc2OCC(O)CNC(C)(C)CCc2ccc(O)cc2)on1 (stereo unspecified),~2.2
5,Cc1cc(/C=C/c2ccccc2OCC(O)CNC2CC2)on1 (stereo unspecified),~2.2
6,COCc1cc(/C=C/c2ccccc2OCC(O)CNC2CC2)on1 (stereo unspecified),~4.8
7,CCc1cc(/C=C/c2ccccc2OCC(O)CNC(C)C)on1.Cl (stereo unspecified),5.1
8,Cc1cc(/C=C/c2ccccc2OCC(O)CNC(C)(C)C)on1.Cl (stereo unspecified),3.3
9,Cc1cc(C=Cc2ccccc2OCC(O)CNC(C)(C)C)no1.Cl (stereo unspecified),~2.2
10,COCc1cc(/C=C/c2ccccc2OCC(O)CNC(C)C)on1.Cl (stereo unspecified),2.6
11,COCc1cc(/C=C/c2ccccc2OCC(O)CNC(C)(C)C)on1.Cl (stereo unspecified),~2.2

# System: Rattus norvegicus
# Assay: Relative potency required for hypotensive activity in anesthetized rat
# Assay type: functional
# Method in brief: (§2)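 Male Sprague-Dawley rats, 230-280 g, anesthetized with urethane 1.78 g/kg ip; groups of two to five. Compound given iv. Mean carotid arterial pressure recorded by transducer. ED20 = dose lowering mean carotid pressure by 20%; 95% confidence limits; relative potency versus labetalol (=1.0).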
row,SMILES,Relative potency
1,COc1ccc(CCC(C)(C)NCC(O)COc2ccccc2/C=C/c2cc(C)no2)cc1 (stereo unspecified),~5.2
2,Cc1cc(/C=C/c2ccccc2OCC(O)CNC(C)CCc2ccc(O)cc2)on1 (stereo unspecified),10.6
3,Cc1cc(/C=C/c2ccccc2OCC(O)CNC(C)CCc2ccccc2)on1 (stereo unspecified),~5.2
4,Cc1cc(/C=C/c2ccccc2OCC(O)CNC(C)(C)CCc2ccc(O)cc2)on1 (stereo unspecified),~5.2
5,Cc1cc(/C=C/c2ccccc2OCC(O)CNC2CC2)on1 (stereo unspecified),~3.5
6,COCc1cc(/C=C/c2ccccc2OCC(O)CNC2CC2)on1 (stereo unspecified),~5.2
7,CCc1cc(/C=C/c2ccccc2OCC(O)CNC(C)C)on1.Cl (stereo unspecified),12.7
8,Cc1cc(/C=C/c2ccccc2OCC(O)CNC(C)(C)C)on1.Cl (stereo unspecified),13
9,Cc1cc(C=Cc2ccccc2OCC(O)CNC(C)(C)C)no1.Cl (stereo unspecified),~2.4
10,COCc1cc(/C=C/c2ccccc2OCC(O)CNC(C)C)on1.Cl (stereo unspecified),~5.2
11,COCc1cc(/C=C/c2ccccc2OCC(O)CNC(C)(C)C)on1.Cl (stereo unspecified),~6.5

# System: Rattus norvegicus
# Assay: Dose required for inhibition of L-phenylephrine-induced pressor response in pithed rats after intravenous administration
# Assay type: functional
# Method in brief: (§3)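 Pithed male Sprague-Dawley rats, 200-240 g, amobarbital 120 mg/kg ip, artificially ventilated; three to five per dose. l-Phenylephrine 1.47 μg/kg iv before and 5 min after iv compound; carotid pressure recorded. ED50 = dose halving phenylephrine pressor rise; 95% confidence limits; relative potency vs labetalol (=1.0).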
row,SMILES,ED50
1,Cc1cc(/C=C/c2ccccc2OCC(O)CNC2CC2)on1 (stereo unspecified),0.63 mg/kg
2,COCc1cc(/C=C/c2ccccc2OCC(O)CNC2CC2)on1 (stereo unspecified),0.73 mg/kg
3,Cc1cc(/C=C/c2ccccc2OCC(O)CNC(C)(C)C)on1.Cl (stereo unspecified),0.12 mg/kg
4,COCc1cc(/C=C/c2ccccc2OCC(O)CNC(C)C)on1.Cl (stereo unspecified),0.61 mg/kg
5,COCc1cc(/C=C/c2ccccc2OCC(O)CNC(C)(C)C)on1.Cl (stereo unspecified),0.21 mg/kg

# System: Rattus norvegicus
# Assay: Dose required for antihypertensive activity in spontaneous hypertensive rats after oral administration
# Assay type: functional
# Method in brief: as §1
row,SMILES,ED20
1,COc1ccc(CCC(C)(C)NCC(O)COc2ccccc2/C=C/c2cc(C)no2)cc1 (stereo unspecified),~21.5 mg/kg
2,Cc1cc(/C=C/c2ccccc2OCC(O)CNC(C)CCc2ccc(O)cc2)on1 (stereo unspecified),~46.4 mg/kg
3,Cc1cc(/C=C/c2ccccc2OCC(O)CNC(C)CCc2ccccc2)on1 (stereo unspecified),~46.4 mg/kg
4,Cc1cc(/C=C/c2ccccc2OCC(O)CNC(C)(C)CCc2ccc(O)cc2)on1 (stereo unspecified),~21.5 mg/kg
5,Cc1cc(/C=C/c2ccccc2OCC(O)CNC2CC2)on1 (stereo unspecified),~21.5 mg/kg
6,COCc1cc(/C=C/c2ccccc2OCC(O)CNC2CC2)on1 (stereo unspecified),~10 mg/kg
7,CCc1cc(/C=C/c2ccccc2OCC(O)CNC(C)C)on1.Cl (stereo unspecified),9.38 mg/kg
8,Cc1cc(/C=C/c2ccccc2OCC(O)CNC(C)(C)C)on1.Cl (stereo unspecified),14.5 mg/kg
9,Cc1cc(C=Cc2ccccc2OCC(O)CNC(C)(C)C)no1.Cl (stereo unspecified),~21.5 mg/kg
10,COCc1cc(/C=C/c2ccccc2OCC(O)CNC(C)C)on1.Cl (stereo unspecified),18.2 mg/kg
11,COCc1cc(/C=C/c2ccccc2OCC(O)CNC(C)(C)C)on1.Cl (stereo unspecified),~21.5 mg/kg

# Species: Rattus norvegicus
# Assay: Relative potency required for inhibition of L-phenylephrine-induced pressor response in pithed rats
# Assay type: functional
# Method in brief: as §3
row,SMILES,Relative potency
1,Cc1cc(/C=C/c2ccccc2OCC(O)CNC2CC2)on1 (stereo unspecified),0.8
2,COCc1cc(/C=C/c2ccccc2OCC(O)CNC2CC2)on1 (stereo unspecified),0.6
3,Cc1cc(/C=C/c2ccccc2OCC(O)CNC(C)(C)C)on1.Cl (stereo unspecified),3.9
4,COCc1cc(/C=C/c2ccccc2OCC(O)CNC(C)C)on1.Cl (stereo unspecified),0.8
5,COCc1cc(/C=C/c2ccccc2OCC(O)CNC(C)(C)C)on1.Cl (stereo unspecified),2.2

# System: Rattus norvegicus
# Assay: Dose required for hypotensive activity in anesthetized rat after intravenous administration
# Assay type: functional
# Method in brief: as §2
row,SMILES,ED20
1,COc1ccc(CCC(C)(C)NCC(O)COc2ccccc2/C=C/c2cc(C)no2)cc1 (stereo unspecified),~1 mg/kg
2,Cc1cc(/C=C/c2ccccc2OCC(O)CNC(C)CCc2ccc(O)cc2)on1 (stereo unspecified),0.49 mg/kg
3,Cc1cc(/C=C/c2ccccc2OCC(O)CNC(C)CCc2ccccc2)on1 (stereo unspecified),~1 mg/kg
4,Cc1cc(/C=C/c2ccccc2OCC(O)CNC(C)(C)CCc2ccc(O)cc2)on1 (stereo unspecified),~1 mg/kg
5,Cc1cc(/C=C/c2ccccc2OCC(O)CNC2CC2)on1 (stereo unspecified),~1.47 mg/kg
6,COCc1cc(/C=C/c2ccccc2OCC(O)CNC2CC2)on1 (stereo unspecified),~1 mg/kg
7,CCc1cc(/C=C/c2ccccc2OCC(O)CNC(C)C)on1.Cl (stereo unspecified),0.41 mg/kg
8,Cc1cc(/C=C/c2ccccc2OCC(O)CNC(C)(C)C)on1.Cl (stereo unspecified),0.4 mg/kg
9,Cc1cc(C=Cc2ccccc2OCC(O)CNC(C)(C)C)no1.Cl (stereo unspecified),~2.15 mg/kg
10,COCc1cc(/C=C/c2ccccc2OCC(O)CNC(C)C)on1.Cl (stereo unspecified),~1 mg/kg
11,COCc1cc(/C=C/c2ccccc2OCC(O)CNC(C)(C)C)on1.Cl (stereo unspecified),~0.8 mg/kg

# System: Rattus norvegicus
# Assay: Dose required for inhibition of isoproterenol-induced tachycardia in pithed rat after intravenous administration
# Assay type: functional
# Method in brief: (§4)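 Male Sprague-Dawley rats, 200-240 g, anesthetized with amobarbital 120 mg/kg ip, pithed and ventilated via tracheal cannula; groups of two to five. Isoproterenol 0.1 μg/kg iv given before and 5 min after iv compound; heart rate by rate meter. ED50 = dose halving tachycardia; 95% confidence limits; relative potency vs labetalol (=1.0).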
row,SMILES,ED50
1,COc1ccc(CCC(C)(C)NCC(O)COc2ccccc2/C=C/c2cc(C)no2)cc1 (stereo unspecified),~0.215 mg/kg
2,Cc1cc(/C=C/c2ccccc2OCC(O)CNC(C)CCc2ccc(O)cc2)on1 (stereo unspecified),0.011 mg/kg
3,Cc1cc(/C=C/c2ccccc2OCC(O)CNC(C)CCc2ccccc2)on1 (stereo unspecified),~0.0464 mg/kg
4,Cc1cc(/C=C/c2ccccc2OCC(O)CNC(C)(C)CCc2ccc(O)cc2)on1 (stereo unspecified),~0.0215 mg/kg
5,Cc1cc(/C=C/c2ccccc2OCC(O)CNC2CC2)on1 (stereo unspecified),0.0091 mg/kg
6,COCc1cc(/C=C/c2ccccc2OCC(O)CNC2CC2)on1 (stereo unspecified),~0.01 mg/kg
7,CCc1cc(/C=C/c2ccccc2OCC(O)CNC(C)C)on1.Cl (stereo unspecified),~0.0215 mg/kg
8,Cc1cc(/C=C/c2ccccc2OCC(O)CNC(C)(C)C)on1.Cl (stereo unspecified),0.0088 mg/kg
9,Cc1cc(C=Cc2ccccc2OCC(O)CNC(C)(C)C)no1.Cl (stereo unspecified),0.013 mg/kg
10,COCc1cc(/C=C/c2ccccc2OCC(O)CNC(C)C)on1.Cl (stereo unspecified),0.0064 mg/kg
11,COCc1cc(/C=C/c2ccccc2OCC(O)CNC(C)(C)C)on1.Cl (stereo unspecified),0.0074 mg/kg

# System: Rattus norvegicus
# Assay: Relative potency required for inhibition of isoproterenol-induced tachycardia in pithed rat after intravenous administration
# Assay type: functional
# Method in brief: as §4
row,SMILES,Relative potency
1,COc1ccc(CCC(C)(C)NCC(O)COc2ccccc2/C=C/c2cc(C)no2)cc1 (stereo unspecified),~0.7
2,Cc1cc(/C=C/c2ccccc2OCC(O)CNC(C)CCc2ccc(O)cc2)on1 (stereo unspecified),12.7
3,Cc1cc(/C=C/c2ccccc2OCC(O)CNC(C)CCc2ccccc2)on1 (stereo unspecified),~3
4,Cc1cc(/C=C/c2ccccc2OCC(O)CNC(C)(C)CCc2ccc(O)cc2)on1 (stereo unspecified),~6.5
5,Cc1cc(/C=C/c2ccccc2OCC(O)CNC2CC2)on1 (stereo unspecified),15.4
6,COCc1cc(/C=C/c2ccccc2OCC(O)CNC2CC2)on1 (stereo unspecified),~14
7,CCc1cc(/C=C/c2ccccc2OCC(O)CNC(C)C)on1.Cl (stereo unspecified),~6.5
8,Cc1cc(/C=C/c2ccccc2OCC(O)CNC(C)(C)C)on1.Cl (stereo unspecified),15.9
9,Cc1cc(C=Cc2ccccc2OCC(O)CNC(C)(C)C)no1.Cl (stereo unspecified),10.8
10,COCc1cc(/C=C/c2ccccc2OCC(O)CNC(C)C)on1.Cl (stereo unspecified),21.9
11,COCc1cc(/C=C/c2ccccc2OCC(O)CNC(C)(C)C)on1.Cl (stereo unspecified),18.9
